Experimental data reported in PubChem BioAssay AID623899 (Broad Institute, 2012).
“And” between values parts separate entries of the source, which are not always exact repeats. Equal values may be shown once. The source made the active and inactive calls.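 How the source made its calls: active means falling signal with AC50 at or below twice the highest valid dose tested for that sample; inconclusive means flat curve at 30 to 70% inhibition, or unreliable fit; inactive means the rest.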

Tests used:
[1] = single-agent C. albicans CaCi-2 growth inhibition, dose response, CaCi-2 strain, dry powder, plate reader, set 2 (AID 623899); conditions: C. albicans CaCi-2 growth, Alamar Blue fluorescence, 48 h; at 26 µM (top of the series)
Procedure, shortened: (§1)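 System: fluconazole-resistant C. albicans strain CaCi-2 / Input: inoculum OD600 0.00015 / Dosing: dose-response series of pinned test compound / Timing: compound exposure 48 h, 37 °C, humidified, static, then dye 2 h / Measured by: Alamar Blue fluorescence, read 2 h after dye addition / Controls: amphotericin 10 µM as positive control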

[2] = tested on: C. albicans CaCi-2 growth, Alamar Blue fluorescence, 48 h; assay: as above
Procedure, shortened: as §1

| SMILES | activity change, negative = inhibition [1] | AC50 [2] |
| --- | --- | --- |
| CCOC(=O)N1C(=S)NC(=O)C12CCCCC2 | 6.84% (inactive) | – |
| Cc1ccc(N2C(=S)NC(=O)C23CCOCC3)cc1 | -17.4% (inactive) | – |
| CCOC(=O)N1C(=O)C2(CCCCC2)N(c2ccccc2C)C1=S | – | 1200 nM |
| CCOC(=O)N1C(=S)N(c2ccc(C)cc2)C2(CCCCC2)C1=NCc1ccccc1 | 3.84% (inactive) | – |
| CCOC(=O)N1C(=O)C2(CCCCC2)N(c2ccc(C#N)cc2)C1=S | – | < 100 nM |
| Cc1ccc(N2C(=S)N(C(=O)OCc3ccccc3)C(=O)C23CCCCC3)cc1 | 1.35% (inactive) | – |
| CCOC(=O)N1C(=O)C2(CCCCC2)N(c2ccc(C(C)C)cc2)C1=S | -19.6% (inactive) | – |
| CCOC(=O)N1C(=S)N(c2ccc(C)cc2)C(=O)C12CCCCC2 | 6.88% (inactive) | – |
| Cc1ccc(N2CC(=O)NC2=O)cc1 | -7.46% (inactive) | – |
| O=C1NC(=S)N(Cc2ccccc2)C12CCCCC2 | 0.564% (inactive) | – |
| CCOC(=O)N1C(=O)C2(CCCCC2)N(c2ccc(Cl)cc2)C1=S | – | < 100 nM |
| CC(C)N1C(=S)NC(=O)C12CCCCC2 | -4.41% (inactive) | – |
| CCCCN1C(=O)N(c2ccc(C)cc2)C2(CCCCC2)C1=S | – | > 52000 nM (inactive) |
| CCOC(=O)N1C(=O)C2(CCCCC2)NC1=S | 0.477% (inactive) | – |
| Cc1ccc(N2C(=S)NC(=O)C23CCCCC3)cc1 | – | > 52000 nM (inactive) |
| CCOC(=O)N1C(=O)N(c2ccc(C)cc2)C2(CCCCC2)C1=O | -28.5% (inactive) | – |
| Cc1ccc(N2C(=S)N(C(=O)OC(C)C)C(=O)C23CCCCC3)cc1 | – | 8740 nM |
| O=C1NC(=S)N(c2ccccc2)C12CCCCC2 | – | > 52000 nM (inactive) |
| Cc1ccc(N2C(=S)N(C(=O)Oc3ccccc3)C(=O)C23CCCCC3)cc1 | 9.01% (inactive) | – |
| CCCC(=O)N1C(=O)C2(CCCCC2)N(c2ccc(C)cc2)C1=S | 15.2% (inactive) | – |
| CCCc1ccc(N2C(=S)N(C(=O)OCC)C(=O)C23CCCCC3)cc1 | – | 6910 nM |
| Cc1ccc(N2C(=S)N(C)C(=O)C23CCCCC3)cc1 | -8.14% (inactive) and -15.3% (inactive) | – |
| Cc1ccc(N2C(=O)NC(=O)C23CCCCC3)cc1 | 14.7% (inactive) | – |
| CCOC(=O)N1C(=O)C2(CCCCC2)N(c2ccccc2)C1=S | – | 148 nM |
| Cc1ccc(N2C(=S)NC(=O)C23CCC3)cc1 | -14.6% (inactive) | – |
| CCOC(=O)N1C(=O)C2(CCCCC2)N(Cc2ccccc2)C1=S | – | 3760 nM |

| SMILES | activity change, negative = inhibition [1] | AC50 [2] |
| --- | --- | --- |
| Cc1ccc(N2C(=S)NC(=O)C2(C)C)cc1 | 2.43% (inactive) | – |
| CCOC(=O)N1C(=O)C2(CCCCC2)N(c2ccc(C)cc2)C1=S | – | 359 nM and 303 nM |
| CCCCN1C(=O)N(c2ccc(C)cc2)C2(CCCCC2)C1=O | 9.77% (inactive) | – |
| CC1/C=C/C=C\C=C\C=C\C=C\C=C\C=C\C(O[C@H]2OC(C)C(O)C(N)C2O)CC2OC(O)(CC(O)CC(O)C(O)CCC(O)CC(O)CC(=O)OC(C)C(C)C1O)CC(O)C2C(=O)O (stereo partly specified) | – | < 10 nM |
| CCOC(=O)N1C(=O)C2(CCCCC2)N(c2ccc(F)cc2)C1=S | – | < 100 nM |
| CCOC(=O)N1C(=O)C2(CCOCC2)N(c2ccc(C)cc2)C1=S | – | 20600 nM |
| CCOC(=O)N1C(=O)C2(CCCCC2)N(c2cccc(C)c2)C1=S | – | 189 nM |
| CCOC(=O)N1C(=O)C(C)(C)N(c2ccc(C)cc2)C1=S | 17.8% (inactive) | – |
| CCOC(=O)N1C(=O)C2(CCCCC2)N(c2ccc(C(F)(F)F)cc2)C1=S | – | 841 nM |
| CCOC(=O)N1C(=O)C2(CCCCC2)N(c2ccc(CC)cc2)C1=S | – | 1900 nM |
| Cc1ccc(N2C(=O)N(C)C(=O)C23CCCCC3)cc1 | 8.26% (inactive) | – |
| CCOC(=O)N1C(=O)C2(CCCCC2)N(C(C)C)C1=S | -20% (inactive) | – |
| Cc1ccc(N2C(=S)NC(=O)C23CCCC3)cc1 | 7.79% (inactive) | – |
| CCOC(=O)N1C(=O)C2(CCCC2)N(c2ccc(C)cc2)C1=S | – | 9790 nM |
| Cc1ccc(N2CC(=O)NC2=S)cc1 | -6.22% (inactive) | – |
| O=C1NC(=S)NC12CCCCC2 | 4.86% (inactive) | – |
| COC(=O)N1C(=O)C2(CCCCC2)N(c2ccc(C)cc2)C1=S | – | 1890 nM |
| O=C1NC(=S)N(c2ccc(F)cc2)C12CCCCC2 | -13.4% (inactive) | – |
| CCCCN1C(=O)C2(CCCCC2)N(c2ccc(C)cc2)C1=S | – | > 52000 nM (inactive) |
| Cc1ccc(N2C(=O)C(=O)NC2=S)cc1 | 9.23% (inactive) | – |
| Cc1ccc(N2C(=O)C3(CCCCC3)NC2=S)cc1 | 9.21% (inactive) | – |
| CCOC(=O)N1C(=O)C2(CCCCC2)N(c2ccc(OC)cc2)C1=S | – | 1780 nM |
| Cc1ccc(N2C(=S)N(S(C)(=O)=O)C(=O)C23CCCCC3)cc1 | 8.47% (inactive) | – |
| CCCOC(=O)N1C(=O)C2(CCCCC2)N(c2ccc(C)cc2)C1=S | – | 5900 nM |
| CCOC(=O)N1C(=O)C2(CCC2)N(c2ccc(C)cc2)C1=S | 18% (inactive) | – |
